According to ChEMBL document CHEMBL1159388, “Steroidal glycosides from the rhizomes of Dioscorea spongiosa” (2003):
Where a SMILES comes first, the peptide text is derived from it. Bridges are numbered along the chain shown (N, C = ends). [ ]: non-standard residue; d: D form. Asu = N[C@@H](CCCCCC(=O)O)C(=O)O

Assays:
Type in all cases: functional
[1] = Antiosteoporotic activity in mouse parietal bone assessed as inhibition of parathyroid hormone induced bone resorption by measuring 45Ca release at 200 uM by scintillation counting; parameters: scale not given: the % may be the effect or the level left
How it was run: (§1)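 Mice aged 2 days received 45CaCl2 (2 μCi) subcutaneously; parietal bones were taken 2 days later and cultured on grids at the gas-liquid interface. Medium was Ham's F-12 with NaHCO3, 1.0 mM CaCl2 and 5% heat-inactivated horse serum, at 37 °C under 5% CO2. After 24 h preculture, bones were exposed to PTH (2×10^-9 M final) plus sample for 6 days, medium changed at day 3. Four bones per group.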

[2] = Antiosteoporotic activity in mouse parietal bone assessed as inhibition of parathyroid hormone induced bone resorption by measuring 45Ca release at 20 uM by scintillation counting; parameters: scale not given: the % may be the effect or the level left; how it was run: as §1
[3] = Antiosteoporotic activity in mouse parietal bone assessed as inhibition of parathyroid hormone induced bone resorption at 200 uM; how it was run: as §1
[4] = Antiosteoporotic activity in mouse parietal bone assessed as inhibition of parathyroid hormone induced bone resorption by measuring 45Ca release by scintillation counting; parameters: scale not given: the % may be the effect or the level left; how it was run: as §1

SMILES | Activity [1] | Activity [2] | inhibition (INH) [3] | Activity [4]
C=C[C@@H](CCCCC)O[C@H]1O[C@H](CO[C@@H]2OC[C@H](O)[C@H](O)[C@H]2O)[C@@H](O)[C@H](O)[C@H]1O | 20.7% | 23.8% | 61.6% | 
CC(C)C[C@H](NC(=O)[C@H](CCCCN)NC(=O)CNC(=O)[C@H](CC(C)C)NC(=O)[C@@H](NC(=O)[C@@H]1CCCCCC(=O)N[C@@H](CO)C(=O)N[C@@H](CC(N)=O)C(=O)N[C@@H](CC(C)C)C(=O)N[C@@H](CO)C(=O)N[C@@H]([C@@H](C)O)C(=O)N1)C(C)C)C(=O)N[C@@H](CO)C(=O)N[C@@H](CCC(N)=O)C(=O)N[C@@H](CCC(=O)O)C(=O)N[C@@H](CC(C)C)C(=O)N[C@@H](Cc1cnc[nH]1)C(=O)N[C@@H](CCCCN)C(=O)N[C@@H](CC(C)C)C(=O)N[C@@H](CCC(N)=O)C(=O)N[C@H](C(=O)N[C@@H](Cc1ccc(O)cc1)C(=O)N1CCC[C@H]1C(=O)N[C@@H](CCCNC(=N)N)C(=O)N[C@H](C(=O)N[C@@H](CC(=O)O)C(=O)N[C@H](C(=O)NCC(=O)N[C@@H](C)C(=O)NCC(=O)N[C@H](C(=O)N1CCC[C@H]1C(N)=O)[C@@H](C)O)C(C)C)[C@@H](C)O)[C@@H](C)O [ELCITONIN] (SNLST[Asu]VLGKLSQELHKLQTYPRTDVGAGTP-NH2; lactam N-6) |  |  |  | 18.4%
CC(=O)[C@H]1[C@@H](OC(=O)CCC(C)CO[C@@H]2O[C@H](CO)[C@@H](O)[C@H](O)[C@H]2O)C[C@H]2[C@@H]3CC=C4C[C@@H](O[C@@H]5O[C@H](CO)[C@@H](O[C@@H]6O[C@@H](C)[C@H](O)[C@@H](O)[C@H]6O)[C@H](O)[C@H]5O[C@@H]5O[C@@H](C)[C@H](O)[C@@H](O)[C@H]5O)CC[C@]4(C)[C@H]3CC[C@@]21C (stereo partly drawn) [HYPOGLAUCIN G] | 19.2% | 22.8% | 66.7% | 
CO[C@]1(CC[C@@H](C)CO[C@@H]2O[C@H](CO)[C@@H](O)[C@H](O)[C@H]2O)O[C@H]2C[C@H]3[C@@H]4CC=C5C[C@@H](O[C@@H]6O[C@H](CO)[C@@H](O[C@@H]7O[C@@H](C)[C@H](O)[C@@H](O)[C@H]7O)[C@H](O)[C@H]6O[C@@H]6O[C@@H](C)[C@H](O)[C@@H](O)[C@H]6O)CC[C@]5(C)[C@H]4CC[C@]3(C)[C@H]2[C@@H]1C [METHYLPROTODIOSCIN] | 17.4% | 24.9% | 89.9% | 
CC(C)CC[C@H](O)[C@@H](C)[C@H]1[C@@H](O[C@@H]2O[C@H](CO)[C@@H](O)[C@H](O)[C@H]2O)C[C@H]2[C@@H]3CC=C4C[C@@H](O[C@@H]5O[C@H](CO)[C@@H](O[C@@H]6O[C@@H](C)[C@H](O)[C@@H](O)[C@H]6O)[C@H](O)[C@H]5O[C@@H]5O[C@@H](C)[C@H](O)[C@@H](O)[C@H]5O)CC[C@]4(C)[C@H]3CC[C@]12C [SPONGIOSIDES A] | 17.1% | 30.9% | 63.6% | 
